Screening results: PubChem, several laboratories
V1aR counter – counter-screen for oxytocin receptor agonists: human V1a receptor agonists; activation, % at 3 µM; CHO-V1R cells, Fluo-8 calcium fluorescence, agonist mode; 0% DMSO, 100% 3 nM vasopressin; hit rate 0.25% among 320,000; AID 2797;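 active = activation above the mean activation of all tested compounds plus 3 SD, per screening run, cut at about 20% in these data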;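 note: signal is peak over basal fluorescence ratio across a 100 second FLIPR read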
OXTR potentiator – potentiators of human oxytocin receptor; AID 2445; P30559; activation, % at 3 µM; hit rate 0.061% among 320,000; CHO-OTR cells, Fluo-8 calcium fluorescence, potentiator mode; 0% = oxytocin EC15, 100% = EC100;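 active = activation above that plate's cutoff, the mean activation of tested compounds plus 3 SD, cut at about 6.6% in these data, passing the limit was not always enough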
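Material: CHO-OTR cells, human receptor; compound dosing: single dose, 3.0 µM nominal final compound concentration; schedule: 6 min compound pre-incubation at room temperature, 100 s kinetic read; measured by: kinetic Fluo-8 calcium fluorescence; read-out basis: % activation vs EC15 and EC100 oxytocin; controls: EC15 oxytocin alone as 0%, 75 nM oxytocin as 100%; replicates: singlicate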
TRPN1 ag – activates the zebrafish TRPN1 channel; activation, % at 3 µM; HEK293 zebrafish TRPN1-YFP, Fluo-8 calcium fluorescence; 100% = response to 87 µM carbachol; hit rate 0.18% among 220,000; AID 1424;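 active = activation above its plate's cutoff, the mean activation of test wells on that plate plus 3 SD, cut at about 19% in these data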
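Material: zebrafish TRPN1-YFP in HEK293 cells. Doses: one dose of 3 µM, 0.3% DMSO. Incubation: dye 1 h 37 °C plus 30 min RT. Measured by: intracellular calcium fluorescence with Fluo-8.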
OXTR ag – activates the human oxytocin receptor; P30559; CHO-OTR cells, Fluo-8 calcium fluorescence; normalized: DMSO 0%, oxytocin 100%; activation, % at 3 µM; hit rate 0.32% among 320,000; AID 2435;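 active = activation above the mean of all tested compounds plus 3 SD, cutoff set per screening run, cut at about 20% in these data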;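 note: peak over basal fluorescence ratio from a 100 s FLIPR kinetic read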
CRFR2-BP ag – agonists of human CRF-binding protein/CRF-R2 receptor complex; HEK293 CRF-R2/CRF-BP, calcium dye fluorescence (FLIPR); percent of saturating CRF peptide response; activation, % at 13.2 µM; hit rate 0.46% among 350,000; AID 588473;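 active = activation of at least 50%, plus an integration ratio under a set limit after plate pattern correction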
TRPML3 agonist – agonists of human TRPML3 channel; Q8TDD5; HEK293 TRPML3-YFP, Fluo-8 calcium fluorescence; 100% = the carbachol control signal; activation, % at 3 µM; hit rate 0.29% among 220,000;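 active = activation above its plate's cutoff, the mean activation of the plate's test wells plus 3 SD, cut at about 12% in these data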
Target sequence (Q8TDD5 whole entry, looked up): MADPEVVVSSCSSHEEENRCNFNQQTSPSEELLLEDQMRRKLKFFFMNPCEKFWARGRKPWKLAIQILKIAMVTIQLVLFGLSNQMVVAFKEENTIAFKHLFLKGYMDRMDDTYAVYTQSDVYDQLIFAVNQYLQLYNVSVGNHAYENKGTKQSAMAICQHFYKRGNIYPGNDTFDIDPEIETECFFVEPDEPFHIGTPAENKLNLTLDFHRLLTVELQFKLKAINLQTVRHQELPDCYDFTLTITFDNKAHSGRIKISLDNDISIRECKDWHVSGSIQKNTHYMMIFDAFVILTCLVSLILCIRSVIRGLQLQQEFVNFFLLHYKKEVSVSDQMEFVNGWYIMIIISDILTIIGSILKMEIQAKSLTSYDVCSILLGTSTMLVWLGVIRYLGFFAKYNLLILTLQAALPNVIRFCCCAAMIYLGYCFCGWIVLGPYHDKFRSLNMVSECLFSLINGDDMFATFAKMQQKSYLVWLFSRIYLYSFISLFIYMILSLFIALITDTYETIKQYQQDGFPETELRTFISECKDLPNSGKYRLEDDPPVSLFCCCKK
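system = HEK293 cells stably carrying human TRPML3-YFP | doses = one concentration, 3 µM nominal, 0.3% DMSO | timing = dye loading 1 h 37 °C then 30 min ambient, 125 s read | detection = Fluo-8 calcium dye fluorescence, ex 470-495, em 515-575 nm | benchmarks = high control carbachol 87 µM, low control DMSO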
Large screens that a line does not name were inactive. A selection: hits, their analogues and other compounds. The true share with any hit is near 0.85%.

O=C(Nc1ccccc1)Nc1ccc(Cl)c(S(=O)(=O)N2CCOCC2)c1	TRPN1 ag 23, TRPML3 agonist 13
N#Cc1ccc(C=NN2CCCCCC2)cc1	none (no result: V1aR counter, OXTR potentiator, TRPN1 ag, OXTR ag, TRPML3 agonist)
CCCOc1ccc(NC(=O)c2c(-c3ccccc3)noc2C)cc1	none
CCOCc1nnc(NC(=O)C2c3ccccc3Oc3ccccc32)s1	V1aR counter 22, OXTR ag 30
CC(Oc1ccc(C(=O)c2ccccc2)cc1)C(=O)Nc1ccc(S(N)(=O)=O)cc1 (configuration not stated)	V1aR counter 22, OXTR ag 33, CRFR2-BP ag 61
O=C(Cc1ccccn1)c1ccncc1	none (no result: V1aR counter, OXTR potentiator, TRPN1 ag, OXTR ag, TRPML3 agonist)
CN(CC(=O)Nc1ccc(OC(F)(F)F)cc1)C(=O)c1ccccc1SCC(=O)N1CCCC1	none (no result: V1aR counter, OXTR potentiator, TRPN1 ag, OXTR ag, TRPML3 agonist)
N#Cc1c(-c2ccc(Cl)cc2)n(O)c2ccccc12	CRFR2-BP ag 57 (no result: V1aR counter, OXTR potentiator, TRPN1 ag, OXTR ag, TRPML3 agonist)
COC(=O)COc1ccc(Oc2nc(SC)nc(N(C)C)n2)nn1	CRFR2-BP ag 55
CC1(C)COCN1S(=O)(=O)c1ccc(C(=O)Nc2nnc(-c3ccc(Cl)s3)o2)cc1	CRFR2-BP ag 90
CCOc1cc(/C=C2\SC(=S)N(NS(=O)(=O)c3ccccc3)C2=O)ccc1O	none (no result: TRPN1 ag, TRPML3 agonist)
O=C(O)c1ccc(N/N=C/C=C/c2ccc([N+](=O)[O-])o2)cc1	V1aR counter 41, OXTR ag 29 (no result: TRPN1 ag, TRPML3 agonist)
CNC(=O)c1c(NC(=O)c2ccc(S(=O)(=O)N(C)c3ccccc3)cc2)sc2c1CCN(C(C)C)C2	CRFR2-BP ag 160 (no result: TRPN1 ag, TRPML3 agonist)
CN(C)c1ccc(/C=C2\N=C(c3ccc(Cl)c([N+](=O)[O-])c3)NC2=O)cc1	CRFR2-BP ag 62
CC(C)N1CCc2c(sc(NC(=O)c3ccc(S(=O)(=O)N4CCc5ccccc54)cc3)c2C(N)=O)C1	CRFR2-BP ag 107
Cc1nnc(NC(=O)C2c3ccccc3Oc3ccccc32)s1	none
CN1CCCc2cc3c(C(F)(F)F)cc(=O)oc3nc21	CRFR2-BP ag 212
CCCN1C=CC(=C/C=C(\C#N)C(=O)OCC)C=C1	V1aR counter 49, TRPN1 ag 19, OXTR ag 62, TRPML3 agonist 15 (no result: CRFR2-BP ag)
C=CCN1C(c2cccc(C(F)(F)F)c2)=CS/C1=C(\C#N)c1nnc(N2CCOCC2)n1-c1ccccc1	CRFR2-BP ag 58 (no result: V1aR counter, OXTR potentiator, TRPN1 ag, OXTR ag, TRPML3 agonist)
CN(CC(=O)Nc1ccc(Cl)c(Cl)c1)CC(=O)Nc1ccc2c(c1)OCO2	none (no result: TRPN1 ag, TRPML3 agonist)
CC(=O)N1CCc2cc(S(=O)(=O)Nc3cccc(C(F)(F)F)c3)ccc21	none
CCOC(=O)/C(C#N)=C/N=c1ccc(C)cn1C	none
O=C(CNCc1cccs1)Nc1ccc(OC(F)(F)F)cc1	none (no result: TRPN1 ag, TRPML3 agonist)
O=C(N/N=C/c1ccco1)c1cc([N+](=O)[O-])cc([N+](=O)[O-])c1	none
C[C@H](CO)N1C[C@H](C)[C@@H](CN(C)S(=O)(=O)c2ccccc2)Oc2c(NC(=O)C3CCCCC3)cccc2C1=O	none (no result: TRPN1 ag, TRPML3 agonist)
O=C(CCS(=O)(=O)c1ccc(Cl)cc1)NC1CCCC1	none (no result: TRPN1 ag, TRPML3 agonist)
CC1(C)CCN2CCC(C)(C)c3c(O)ccc1c32	V1aR counter 28, OXTR ag 25, CRFR2-BP ag 118 (no result: TRPN1 ag, TRPML3 agonist)
CS(=O)(=O)Nc1cccc(C2=NN(C(=O)c3ccco3)C(c3cccs3)C2)c1 (configuration not stated)	none (no result: TRPN1 ag, TRPML3 agonist)
Nc1ccc(/C=C/C(=O)c2cccs2)cc1	CRFR2-BP ag 103
O=[N+]([O-])c1ccc(N/N=C/C=C/c2ccco2)cc1	CRFR2-BP ag 95 (no result: TRPN1 ag, TRPML3 agonist)
CSc1nc(-c2ccc(N(C)C)cc2)c(C#N)c(=O)n1C	CRFR2-BP ag 62
Cc1ccc(NS(=O)(=O)c2ccc(-n3cccn3)cc2)c(Cl)c1	none (no result: V1aR counter, OXTR potentiator, TRPN1 ag, OXTR ag, TRPML3 agonist)
Cc1cccc(N=Cc2[nH]c3ccc(Br)c(Cl)c3c2O)c1	CRFR2-BP ag 192
COc1cc(/C=C2\SC(=S)N(C(Cc3ccccc3)C(=O)O)C2=O)ccc1O (configuration not stated)	V1aR counter 30, TRPN1 ag 22, OXTR ag 28, TRPML3 agonist 12
Oc1[nH]c2ccccc2c1N=Nc1ccccc1Cl	CRFR2-BP ag 124 (no result: V1aR counter, OXTR potentiator, TRPN1 ag, OXTR ag, TRPML3 agonist)
O=C(NCc1ccccc1)c1ccc2c(=O)[nH]c3c(C(=O)NCC4CCCO4)sc(=S)n3c2c1 (configuration not stated)	none
Cc1ccc(SCc2ccc(C(=O)Nc3ccccc3Br)cc2)cc1	CRFR2-BP ag 74
C/C=C(\C)C(=O)OC1CC(C)(C)C[C@H]2C3=CC[C@@H]4[C@@]5(C)CCC(O[C@@H]6O[C@@H](C(=O)O)[C@@H](O)C(O[C@@H]7OC[C@H](O)[C@@H](O)[C@@H]7O[C@@H]7OC(CO)C(O)[C@@H](O)[C@@H]7O)C6O[C@@H]6OC(CO)C(O)C(O)C6O)[C@@](C)(CO)[C@@H]5CC[C@]4(C)[C@]3(C)CC(O)[C@@]12CO (some centres not stated)	CRFR2-BP ag 78 (no result: TRPN1 ag, TRPML3 agonist)
COC(=O)c1cc(OC)c(OC)cc1NC(=S)N1CCOCC1	none (no result: V1aR counter, OXTR potentiator, TRPN1 ag, OXTR ag, TRPML3 agonist)
O=C(CN1C(=O)NC2(CCCC2)C1=O)Nc1nc2ccccc2[nH]1	none (no result: TRPN1 ag, TRPML3 agonist)
C[C@H]1Cn2cnc(C(=O)Nc3ccccc3)c2C(=O)N1	none (no result: V1aR counter, OXTR potentiator, TRPN1 ag, OXTR ag, TRPML3 agonist)
COc1ccc(C=NNc2ccc([N+](=O)[O-])cc2S(=O)(=O)Nc2ccccc2C(=O)O)cc1OC	none (no result: TRPN1 ag, TRPML3 agonist)
CC1=NOC(=O)/C1=C\c1ccc(-c2ccc(Br)cc2)o1	CRFR2-BP ag 69 (no result: V1aR counter, OXTR potentiator, OXTR ag)
CCN1C(=O)C(=CC=CN(C)c2ccccc2)SC1=S	CRFR2-BP ag 103 (no result: V1aR counter, OXTR potentiator, TRPN1 ag, OXTR ag, TRPML3 agonist)
Nc1ccc(-c2c3ccc(=O)cc-3oc3cc(O)ccc23)c(C(=O)O)c1	V1aR counter 206, OXTR ag 167, CRFR2-BP ag 232 (no result: TRPN1 ag, TRPML3 agonist)
O=c1cc(C(F)(F)F)[nH]c2ccc(C(F)(F)F)cc12	none
CCC1CCCCN1C(=O)COC(=O)COc1ccc(Br)cc1 (configuration not stated)	CRFR2-BP ag 93 (no result: TRPN1 ag, TRPML3 agonist)
CCC(=O)N1CCN(c2ccc(NC(=O)COc3ccc(CC)cc3)cc2)CC1	none (no result: TRPN1 ag, TRPML3 agonist)
COc1cccc2c1C(=O)c1c(O)c3c(c(O)c1C2=O)C[C@@](O)(C(=O)CO)C[C@@H]3OC1CC(N)C(O)C(C)O1 (some centres not stated)	CRFR2-BP ag 74 (no result: V1aR counter, OXTR potentiator, TRPN1 ag, OXTR ag, TRPML3 agonist)
C=CCSc1nc2c(N)ncnc2n1C1OC(CO)C(O)C1O (configuration not stated)	none (no result: V1aR counter, OXTR potentiator, TRPN1 ag, OXTR ag, TRPML3 agonist)
CCN1CCc2c(sc(NC(=O)c3ccc(S(=O)(=O)N(C)c4ccccc4)cc3)c2C(=O)NC)C1	CRFR2-BP ag 162 (no result: TRPN1 ag, TRPML3 agonist)
COc1ccc(Br)cc1CN(C)C(=O)c1cnc(C)cn1	none (no result: TRPN1 ag, TRPML3 agonist)
COc1ccc(/C=C2/SC(=S)N(Cc3ccccc3)C2=O)cc1O	none (no result: V1aR counter, OXTR potentiator, TRPN1 ag, OXTR ag, TRPML3 agonist)
